According to ChEMBL document CHEMBL1152304, “Alteration of the bis-tetrahydrofuran core stereochemistries in asimicin can affect the cytotoxicity” (J Med Chem, 2008):

Key:
L1210 [1] = experiment: Cytotoxicity against mouse L1210 cells at 3 ug by disk diffusion assay; format: functional
Procedure, shortened: (§1)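 15 µL of sample dried overnight on 6.5 mm filter disk. Disk placed near edge of 60 mm dish of cells plated in soft agar, incubated 7-10 days. Zone of inhibition measured from disk edge to start of normal-sized colony formation, disk diameter taken as 200 units. Overly toxic samples diluted 1:4 or 1:10 and retested.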

[2] = Cytotoxicity against human CFU-GM cells at 0.3 ug by disk diffusion assay; format: functional; procedure, shortened: as §1
[3] = Cytotoxicity against human H125M cells at 30 ug by disk diffusion assay; format: functional; procedure, shortened: as §1
[4] = Cytotoxicity against human CFU-GM cells at 30 ug by disk diffusion assay; format: functional; procedure, shortened: as §1
MC-38 [5] = experiment: Cytotoxicity against mouse Colon 38 cells at 0.3 ug by disk diffusion assay; format: functional; procedure, shortened: as §1
MC-38 [6] = experiment: Cytotoxicity against mouse Colon 38 cells at 30 ug by disk diffusion assay; format: functional; procedure, shortened: as §1
HCT-116 [7] = experiment: Cytotoxicity against human HCT116 cells at 30 ug by disk diffusion assay; format: functional; procedure, shortened: as §1
L1210 [8] = experiment: Cytotoxicity against mouse L1210 cells at 0.3 ug by disk diffusion assay; format: functional; procedure, shortened: as §1
[9] = Cytotoxicity against human CFU-GM cells at 3 ug by disk diffusion assay; format: functional; procedure, shortened: as §1
CCRF-CEM [10] = experiment: Cytotoxicity against human CEM cells at 30 ug by disk diffusion assay; format: functional; procedure, shortened: as §1
MC-38 [11] = experiment: Cytotoxicity against mouse Colon 38 cells at 3 ug by disk diffusion assay; format: functional; procedure, shortened: as §1
L1210 [12] = experiment: Cytotoxicity against mouse L1210 cells at 30 ug by disk diffusion assay; format: functional; procedure, shortened: as §1
L1210 [13] = experiment: Cytotoxicity against mouse L1210 cells at 15 ug by disk diffusion assay; format: functional; procedure, shortened: as §1
L1210 [14] = experiment: Cytotoxicity against mouse L1210 cells at 3.75 ug by disk diffusion assay; format: functional; procedure, shortened: as §1
L1210 [15] = experiment: Cytotoxicity against mouse L1210 cells at 0.94 ug by disk diffusion assay; format: functional; procedure, shortened: as §1
[16] = Inhibition of bovine heart mitochondrial complex1 activity; parameters: species or system Bos taurus
Procedure, shortened: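 Bovine heart submitochondrial particles, 15 µg/mL, in 0.25 M sucrose, 1 mM MgCl2, 50 mM phosphate pH 7.5. Inhibitor added at various concentrations and equilibrated 5 min. Reaction started with 150 µM NADH and followed spectrophotometrically at 340 nm. IC50 derived.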

HCT-116 [17] = experiment: Cytotoxicity against human HCT116 cells; format: functional, cell-based
HCT-116 [18] = experiment: Cytotoxicity against human HCT116 cells at 15 ug by disk diffusion assay; format: functional; procedure, shortened: as §1
L1210 [19] = experiment: Cytotoxicity against mouse L1210 cells at 60 ug by disk diffusion assay; format: functional; procedure, shortened: as §1
MC-38 [20] = experiment: Cytotoxicity against mouse Colon 38 cells at 15 ug by disk diffusion assay; format: functional; procedure, shortened: as §1
CCRF-CEM [21] = experiment: Cytotoxicity against human CEM cells at 15 ug by disk diffusion assay; format: functional; procedure, shortened: as §1
MC-38 [22] = experiment: Cytotoxicity against mouse Colon 38 cells at 0.94 ug by disk diffusion assay; format: functional; procedure, shortened: as §1
MC-38 [23] = experiment: Cytotoxicity against mouse Colon 38 cells at 60 ug by disk diffusion assay; format: functional; procedure, shortened: as §1
MC-38 [24] = experiment: Cytotoxicity against mouse Colon 38 cells at 3.75 ug by disk diffusion assay; format: functional; procedure, shortened: as §1
[25] = Cytotoxicity against human CFU-GM cells at 0.94 ug by disk diffusion assay; format: functional; procedure, shortened: as §1
[26] = Cytotoxicity against human CFU-GM cells at 15 ug by disk diffusion assay; format: functional; procedure, shortened: as §1
[27] = Cytotoxicity against human CFU-GM cells at 60 ug by disk diffusion assay; format: functional; procedure, shortened: as §1
[28] = Cytotoxicity against human H125M cells at 15 ug by disk diffusion assay; format: functional; procedure, shortened: as §1
[29] = Cytotoxicity against human CFU-GM cells at 3.75 ug by disk diffusion assay; format: functional; procedure, shortened: as §1

SMILES	inhibition zone (IZ) (L1210 [1]) [Zone units]	inhibition zone (IZ) [2] [Zone units]	inhibition zone (IZ) [3] [Zone units]	inhibition zone (IZ) [4] [Zone units]	inhibition zone (IZ) (MC-38 [5]) [Zone units]	inhibition zone (IZ) (L1210 [13]) [Zone units]	inhibition zone (IZ) (L1210 [14]) [Zone units]	inhibition zone (IZ) (L1210 [15]) [Zone units]	inhibition zone (IZ) (HCT-116 [18]) [Zone units]	inhibition zone (IZ) (L1210 [19]) [Zone units]	inhibition zone (IZ) (MC-38 [20]) [Zone units]	inhibition zone (IZ) (CCRF-CEM [21]) [Zone units]	inhibition zone (IZ) (MC-38 [22]) [Zone units]	inhibition zone (IZ) (MC-38 [23]) [Zone units]	inhibition zone (IZ) (MC-38 [24]) [Zone units]	inhibition zone (IZ) [25] [Zone units]	inhibition zone (IZ) [26] [Zone units]	inhibition zone (IZ) [27] [Zone units]	inhibition zone (IZ) [28] [Zone units]	inhibition zone (IZ) [29] [Zone units]	other results
C[C@H]1C=C(C[C@H](O)CCCCCCCCCC[C@@H](O)[C@H]2CC[C@H]([C@H]3CC[C@H]([C@H](O)CCCCCCCCCCO)O3)O2)C(=O)O1	100	450	500	650	450																inhibition zone (IZ) (MC-38 [6]): 800 Zone units; inhibition zone (IZ) (HCT-116 [7]): 600 Zone units; inhibition zone (IZ) (L1210 [8]): 50 Zone units; inhibition zone (IZ) [9]: 550 Zone units; inhibition zone (IZ) (CCRF-CEM [10]): 150 Zone units; inhibition zone (IZ) (MC-38 [11]): 600 Zone units; inhibition zone (IZ) (L1210 [12]): 200 Zone units
CCCCCCCCCC[C@H](O)[C@H]1CC[C@@H]([C@@H]2CC[C@H]([C@@H](O)CCCCCCCCCC[C@@H](O)CC3=C[C@H](C)OC3=O)O2)O1						200	250	100	550	650	900	0	700	800	800	550	250	700	400	600	IC50 [16]: 5 nM; IC50 (HCT-116 [17]): 0.69 nM
CCCCCCC[C@H](O)CC[C@H](O)[C@H]1CC[C@H]([C@H]2CC[C@H]([C@H](O)CCCCCCCCCC[C@@H](O)CC3=C[C@H](C)OC3=O)O2)O1						250	350	150	600	700	950	0	600	900	750	500	400	700	100	550	
CCCCCCCCCC[C@@H](O)[C@H]1CC[C@@H]([C@@H]2CC[C@@H]([C@H](O)CCCCCCCCCC[C@@H](O)CC3=C[C@H](C)OC3=O)O2)O1	200	450	500	650	450																IC50 [16]: 2 nM; inhibition zone (IZ) (MC-38 [6]): 850 Zone units; inhibition zone (IZ) (HCT-116 [7]): 500 Zone units; inhibition zone (IZ) (L1210 [8]): 100 Zone units; inhibition zone (IZ) [9]: 550 Zone units; inhibition zone (IZ) (CCRF-CEM [10]): 200 Zone units; inhibition zone (IZ) (MC-38 [11]): 700 Zone units; inhibition zone (IZ) (L1210 [12]): 300 Zone units
CCCCCCCCCC[C@@H](O)[C@H]1CC[C@@H]([C@H]2CC[C@H]([C@H](O)CCC[C@H](O)CCCCCCCC3=C[C@H](C)OC3=O)O2)O1 [TRILOBIN]						200	200	100	450	850	800	100	600	950	800	400	350	550	350	500	
